Measurements collected from several papers.
Protocols differ between the studies behind these lines.
Target: Serine/threonine-protein kinase Nek2 (NEK2, Homo sapiens, UniProt P51955)
Residues used in one study (P51955 1-445): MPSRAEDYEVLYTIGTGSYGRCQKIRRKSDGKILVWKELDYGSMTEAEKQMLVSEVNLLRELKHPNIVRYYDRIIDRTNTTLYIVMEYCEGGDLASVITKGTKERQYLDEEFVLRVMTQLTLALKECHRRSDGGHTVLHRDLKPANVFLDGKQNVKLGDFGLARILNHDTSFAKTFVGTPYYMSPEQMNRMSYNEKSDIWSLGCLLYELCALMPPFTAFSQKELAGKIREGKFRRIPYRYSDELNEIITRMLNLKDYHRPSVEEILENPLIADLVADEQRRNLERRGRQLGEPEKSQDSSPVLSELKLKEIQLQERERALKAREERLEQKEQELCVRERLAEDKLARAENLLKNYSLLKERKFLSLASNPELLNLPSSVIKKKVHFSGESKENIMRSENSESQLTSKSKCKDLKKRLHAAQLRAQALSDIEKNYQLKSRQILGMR

Cn1cncc1[C@](O)(COc1ccc(C#N)cc1-c1ccc(OC(F)(F)F)cc1)c1ccc(C#N)cc1  remaining binding (cell-free assay, competition with immobilised ligand; 1 µM): 100%
Nc1ncc(-c2nc(N3CCOCC3)nc(N3CCOCC3)n2)c(C(F)F)n1  remaining binding (binding, competition with immobilised ligand; 10 µM): 87%
CC(C)(C)c1cc(C=C(C#N)C#N)cc(Br)c1O  remaining activity (enzyme activity, inhibitor; 0.5 µM): 96%
COc1cc(Nc2ncc(F)c(Nc3ccc4c(n3)NC(=O)C(C)(C)O4)n2)cc(OC)c1OC  inhibition (binding, competition with immobilised ligand; 10 µM): 83%
Cc1nn(C)cc1-c1nc2c(N3CCN(Cc4ccc(Cl)cc4)CC3)c(Cl)cnc2[nH]1  remaining binding (binding, competition with immobilised ligand; 1 µM): 100%
C#Cc1n[nH]c2c(-c3cn(C(C)c4ccccn4)c(=O)[nH]c3=O)cc(F)cc12 (stereo not drawn)  inhibition (enzyme activity, inhibitor; 1 µM): -4.6%
COc1ncccc1-c1cnn2ccc(N3CCN(C(=O)OC(C)C)CC3)nc12  remaining binding (binding, competition with immobilised ligand; 1 µM): 86%
N#CC1(c2ccccn2)CCN(Cc2cc(C(=O)O)c(=O)n3ccccc23)CC1  remaining binding (cell-free assay, competition with immobilised ligand; 1 µM): 100%
Cn1cc(-c2cccc(N3CCc4c(sc5c4CC(C)(C)C5)C3=O)c2CO)cc(Nc2ccncn2)c1=O  inhibition (enzyme activity, inhibitor; 1 µM): 4%
O=c1[nH]c2ccccc2n1C1CCN(Cc2ccc(-c3[nH]c4cc5ncnc5cc4nc3-c3ccccc3)cc2)CC1  remaining signal (cell-free assay; 0.5 µM): 96.8%
Cn1cc(-c2cc(F)cc(N3CCn4c(cc5c4CCCC5)C3=O)c2CO)cc(Nc2ccc(N3CCN(C4COC4)CC3)cn2)c1=O  inhibition (enzyme activity, inhibitor; 0.1 µM): 10%
C#Cc1n[nH]c2c(-c3cn([C@@H](C)c4ccccc4)c(=O)[nH]c3=O)cc(F)cc12  inhibition (enzyme activity, inhibitor; 0.1 µM): 0.5%
